The results in this text go back to the EternaBench riboswitch data.

The data set deals with MS2 coat protein. Nature of the data set: apparent Kd, MS2 coat protein; higher = weaker binding; RNA-MaP array; FMN 200 µM where present. In outline:
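Two titrations, one without ligand and one with constant ligand, were run with SNAP-549-labelled MS2 coat protein from 0.7 or 1.5 nM, doubling to 3 µM. The targets were designs transcribed by stalled E. coli RNA polymerase on Illumina sequencing-chip clusters, in 100 mM Tris-HCl pH 7.5, 80 mM KCl, 4 mM MgCl2, BSA, DTT, yeast tRNA and Tween-20. The apparent Kd is the median of filtered per-cluster binding-curve fits, with green signal normalised to red-channel RNA signal and control-cluster median Fmax.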

[1] abbreviates: designed as: OFF switch for flavin mononucleotide, no ligand.
[2] abbreviates: ligand present: flavin mononucleotide, designed as: OFF switch for flavin mononucleotide.
Where [3] appears, read: ligand present: flavin mononucleotide, designed as: ON switch for flavin mononucleotide.
Setting [4] is: designed as: ON switch for flavin mononucleotide, no ligand.

One may read the apparent Kd as a dissociation constant that holds for the conditions of the assay.

For the sequence “GGUACUCAAAGAGUACGGAGUCGAACAUGAGGAUCACCCAUGUAGGAUAUGCGAGUUUUGAAUUUGCAGAAGGACAUUUGCAGC”, the “apparent Kd” value was found to be 9.62 nM under setting [1] and 11.2 nM under setting [2]. With “GUCGAGUGAGGAUAUGGUGAGUAGUGCCUGAGCGCUGCUCACCAGAAGGCACAUGAGGAUCACCCAUGUAUAGC”, the “apparent Kd” value under setting [2] stood at 29 nM. Consider “AUAAAUGAUGAGGAUAUCACUAGCGAUAGCUAGUGAGAAGGCAUCACAUGAGGAUCACCCAUGUGCUCCAAUAA”, for which the “apparent Kd” value turned out to be 115 nM under setting [1] and 486 nM under setting [2]. Turning to “CGUACGUCAGGAUAUCUGAUGUCUAACUUCGGUUAGACAUCAGAGAAGGGACAUGAGGAUCACCCAUGUACGAG”, the “apparent Kd” value was 88.3 nM under setting [1] and 105 nM under setting [2].

On to “GGCGGGCGGGAGGAUAUUCGGGCUGUUUGGCUUGGAGAAGGCUCGACAUGAGGAUCACCCAUGUUUGGGUCGUC”, for which the “apparent Kd” value under setting [1] stood at 18 nM and the “apparent Kd” value under setting [2] came out at 37.8 nM. On the same counts, the results for “ACUGGAGCAGGAUAUAUAUGACGUGCUUCGGCACGAAGAUCACAUGAGGAUCACCCAUGUAGAAGGGCUCCAGU” are 106 nM and 813 nM.

For the sequence “GUGGUCAGACAUGAGGAUCACCCAUGUGGAAUAAAUAACACACAGGAUAUCAAAUAUAAAAUAUAUGAGAAGGGUGGAUUGGUG”, the “apparent Kd” value under setting [3] came out at 224 nM. For “AAUAAACACACAGGAUAUAGCAUCGUCGUUGCGAACUUAGCGACGUCGAUGCUAGAAGGGUGAAAACAUGAGGAUCACCCAUGU”, the “apparent Kd” value under setting [4] stood at 80.9 nM and the “apparent Kd” value under setting [3] worked out at 20.1 nM. Take “GCCAGGCAUGUAGGAUAUCCAUUGCGUCGCGUUGGAGAAGGGCAGCACACAUGAGGAUCACCCAUGUGGUCUCCCAUGUAGUGU”: the “apparent Kd” value was determined as 163 nM under setting [1] and 206 nM under setting [2]. As for “UUGAUGUCAUCAGGAUAUAGUAUUUAAGACAUAUCUUCUUUCAAACAUGAGGAUCACCCAUGUCGCUAGAAGGGAUUAUUGAUU”, the “apparent Kd” value under setting [1] worked out at 16.8 nM and the “apparent Kd” value under setting [2] worked out at 13 nM. On to “GGAUAGGACAGAGGAUAUACGUGCUAGAGAUACUAGCAAAAUUUCCUCACAUGAGGAUCACCCAUGUAGAAGGCUGUACUAUCG”, for which the “apparent Kd” value is, setting by setting: under setting [1], 15.2 nM; under setting [2], 202 nM. “UAUCUGUGAGGAUAUCCGGGCCCGGGCGAAAGCCCGGGCCCGGAGAAGGCACAUGAGGAUCACCCAUGUGACCU”: the “apparent Kd” value is, setting by setting: under setting [1], 14.8 nM; under setting [2], 19.1 nM. As for “UAGUAGAUCCGAGGAUAUACAAUCCGGAAACGGUACAUGAGGAUCACCCAUGUAGAAGGCGGAUCUACAGGUACUAAAGUACCC”, the “apparent Kd” value is, setting by setting: under setting [1], 5.89 nM; under setting [2], 8.32 nM.

In the case of “AAACACAAACAUGAGGAUCACCCAUGUUAUGAAAAUACUGGGAGAAGGGCGAUUGCAAAGCAAUCGCAGGAUAUUCGUAUUGUG”, the “apparent Kd” value under setting [4] was 76.7 nM and the “apparent Kd” value under setting [3] came to 16.1 nM.

For “GGUUGGCGAGGAUAUACAUGAGGAUCACCCAUGUGAGAGAAAAAAGUGAGUAAGAAAAGUAGAAGGCGCUGACG”, the “apparent Kd” value was 40.1 nM under setting [1] and 302 nM under setting [2]. On to “AUUUCGUUAGCAGGAUAUGGACAGGCCUGUCCGUAUUGAGUCAGUAACAUGAGGAUCACCCAUGUCCAGAAGGGCUCGAAGUUA”, for which the “apparent Kd” value is, setting by setting: under setting [1], 8.15 nM; under setting [2], 15.8 nM. As for “CGCUACUACCAGAAGGACAUGAGGAUCACCCAUGUAGGAUAUGGGUUACACGUUCCUGUGAAUUGUUACUACGCUACGUAUGCG”, the “apparent Kd” value by setting is: under setting [4], 401 nM; under setting [3], 21.5 nM. On to “UUCGUGCAGCUUUGCUGUACGCGUACAUGAGGAUCACCCAUGUAGGAUAUGGUAGGCUUUGCUUACUAGAAGGAUAUAGUGAUC”, for which the “apparent Kd” value is, setting by setting: under setting [1], 153 nM; under setting [2], 221 nM. As for “CCUAAGGACACAGGAUAUAGCGUGGUGGCUGUGCUCCAACGGCGAGCGGCGCUAGAAGGGUGACCACAUGAGGAUCACCCAUGU”, the “apparent Kd” value by setting is: under setting [4], 665 nM; under setting [3], 177 nM. On to “UUGGACGUCGUAGGAUAUGUAGGAUAUUCCUACAUGAGGAUCACCCAUGUUGACAUGGAAGAAGGACUGAAGGACGAUGUCCAU”, for which the “apparent Kd” value under setting [4] is 763 nM and the “apparent Kd” value under setting [3] was 22.9 nM.

Consider “AUCUUCGGAGGAUAUUCUCCGUCACACAUGAGGAUCACCCAUGUCAUUCGAAUGGGUUCGGAAGAAGGUCGAAGGU”, for which the “apparent Kd” value runs as follows: under setting [1], 236 nM; under setting [2], 171 nM. In the case of “AAAGUCUAUUGAGGAUAUCGUUAUCAAAGAUAAUGAGAAGGCAAACAAUCAUGAGGACAUGAGGAUCACCCAUGUUGUGACCAU”, the “apparent Kd” value reads like this: under setting [4], 22.3 nM; under setting [3], 13.4 nM.

For “AAGACAUGAGGAUCACCCAUGUAAAGACCGGUCGAUCAAGGUGAGGAUAUACAAUAAUUGAUAGGGUAGAAGGCACUGGGUUGA”, the “apparent Kd” value reads like this: under setting [4], 286 nM; under setting [3], 148 nM.

In the case of “AGCUGUGGCCGAGGAUAUCUAUCUCCAAUAACCGAAAUAUAAUCGGACAUGAGGAUCACCCAUGUAGAGAAGGCGGUCUCAGCA”, the “apparent Kd” value is, setting by setting: under setting [1], 20.7 nM; under setting [2], 36 nM.

Turning to “UGUCGGAGCAGAGGAUAUUACAUGAGGAUCACCCAUGUAUGAACCAAUAGCUGUAAACAGCAAUGUAAGAAGGCUGCUCCGACA”, the “apparent Kd” value amounted to 12.7 nM under setting [1] and 191 nM under setting [2]. With “AAAUAGCUUGAGGAUAUUGGAUUGGAUUCAGUGCGAGAAGGCAAGACAUGAGGAUCACCCAUGUUGUGUUGGGA”, the “apparent Kd” value under setting [1] turned out to be 47.2 nM and the “apparent Kd” value under setting [2] was determined as 90 nM.

Regarding “UUUUAACAUGAGGAUCACCCAUGUGAGGAUAUCGAAAUUUAUAUUAAUAUUUAUUUUUCGAGAAGGCACAUUUU”, the “apparent Kd” value turned out to be 164 nM under setting [1] and 159 nM under setting [2].

As for “CUAAAUCAUGUAGGAUAUGGAUGGCGAAGCUACCCAGAAGGACAUGAGGAUCACCCAUGUCAGAACGUCUGCGUUCAGACGUUG”, the “apparent Kd” value reads like this: under setting [1], 35.7 nM; under setting [2], 217 nM. On to “GUGGUCAGACAUGAGGAUCACCCAUGUGGAAUAAAUAAGGUCAAGGAUAUUCAAUAUAGGAUAUAGAAGAAGGUGAGGUUGGUG”, for which the “apparent Kd” value was 136 nM under setting [4] and 188 nM under setting [3]. For “GCUGACGAUGUAGGAUAUCUCGACGAUAAGUCGAGAGAAGGACAUGAGGAUCACCCAUGUCUCCAAACGUCAGCGAGGAAACUC”, the “apparent Kd” value runs as follows: under setting [1], 16.1 nM; under setting [2], 16.4 nM. “AUCUAAGAAUUAAUUGUGACAGUGAGAAGGCUAUAGUAUGUGACCGACAUGAGGAUCACCCAUGUAGAGGAUAUCACUUGCUAC”: the “apparent Kd” value was 71.8 nM under setting [1] and 335 nM under setting [2]. The corresponding values for “CUUUUGUGAGGAUAUCAGUAGUAAAUAAAUAAAAUAACUACUGAGAAGGCACAUGAGGAUCACCCAUGUUCCUC” are 35.8 nM and 223 nM. For the sequence “ACGCUUUGGGAGAAGGUACGUUAAUUAUUUUCCACAUGAGGAUCACCCAUGUAAGGAUAUCCCGGCGUGAAAUAGGCUACAGCA”, the “apparent Kd” value runs as follows: under setting [1], 6.71 nM; under setting [2], 8.08 nM. Take “CAAGGCGGUGAAGGAUAUACACGGGCGUUGCCAAACAUGAGGAUCACCCAUGUAGAAGGUCACCCUGAGAAGGCUUUAUGCCUA”: the “apparent Kd” value is, setting by setting: under setting [1], 411 nM; under setting [2], 42.2 nM. The corresponding values for “AUUGCCUUUGUCAGGAUAUCUGAGGUCGAAAGUGAAGAGAAGGGACAUGAGGAUCACCCAUGUAGUGGUACGCA” are 144 nM and 431 nM. “CUCUUCUCUGAGGAUAUUUUAUGUGUGGACGUGAAAGAAGGCAGUACAUGAGGAUCACCCAUGUGUCCCUCUGU”: the “apparent Kd” value is, setting by setting: under setting [1], 126 nM; under setting [2], 216 nM. As to “GGAUUUCCUGAGGAUAUUGCAUCACCCGAUUUAUAAGAAGGCAGAACAUGAGGAUCACCCAUGUGGGUCUCCGG”, the “apparent Kd” value is, setting by setting: under setting [1], 18.9 nM; under setting [2], 23.1 nM. Regarding “CUAAAAGUCGAGGAUAUGCACCGGCUUUCUGACGCAGAAGGCGACACAUGAGGAUCACCCAUGUCGGUACGCGA”, the “apparent Kd” value amounted to 13.7 nM under setting [1] and 15.8 nM under setting [2].

On to “AAAAUCUAUACAGGAUAUCCAUACGCUGCAUACGGAGAAGGGUAACAAUCAUGAGGACAUGAGGAUCACCCAUGUUGUGACCAU”, for which the “apparent Kd” value under setting [4] amounted to 232 nM and the “apparent Kd” value under setting [3] was 76.1 nM. On to “UGAACUAUGUAGAAGGCCCGCAUGAAAAUGACGGGAGGAUAUACAUGAGGAUCACCCAUGUGAAGAGCAAGAGGGUUUAACAGA”, for which the “apparent Kd” value worked out at 282 nM under setting [1] and 163 nM under setting [2]. On to “UGGUACAUGGGAGGAUAUCCUCAAGACAUGAGGAUCACCCAUGUAAAUUAUAAGCCGAAAGGCAUGGAGAAGGCCCAUGUACCU”, for which the “apparent Kd” value under setting [4] was 96.3 nM and the “apparent Kd” value under setting [3] worked out at 20.2 nM. For the sequence “UUACUUUUACAGAAGGUUUAAUAAUAUAUAAAAGAAGGAUAUGUAACAUGAGGAUCACCCAUGUUUCACCCAUAUGAGGAUCAU”, the “apparent Kd” value is, setting by setting: under setting [1], 7.18 nM; under setting [2], 6.98 nM. Take “GGAUCGAAUGUGAGGAUAUGCUGGUCCUUGGAUCAGCAGAAGGCACAUGAGGAUCACCCAUGUGACCUAGAUCC”: the “apparent Kd” value came to 32.7 nM under setting [1] and 430 nM under setting [2]. Regarding “GCAGAACAUGAGGAUCACCCAUGUCUCUAAUAUCGAGGAUAUGGGCACGGUAUAUCCGAACCAGAAGGCGAACUGC”, the “apparent Kd” value under setting [4] was determined as 272 nM and the “apparent Kd” value under setting [3] amounted to 60 nM. As to “AACCUAAAACAGAAGGCCAGCUACAUGAGGAUCACCCAUGUCGAAUCAUGGAGGAUAUGUUGUAAUUUACUCGCAGAUGAGUGC”, under setting [3], the “apparent Kd” value stood at 5.92 nM. As for “UUACUAUCACAGAAGGGUAGAUAGUAUAUAGAUGCAGGAUAUGUGACAUGAGGAUCACCCAUGUUUCACCCACAUGAGGAUCAC”, the “apparent Kd” value came to 17.5 nM under setting [1] and 18.9 nM under setting [2]. “AAUAACAGAGGAUAUACUAUUUUAUGUGUUUGUUGUUUUAAACAUGAGGAUCACCCAUGUAGAAGGCUGAUUAA”: the “apparent Kd” value was 32.7 nM under setting [1] and 38.8 nM under setting [2]. On to “AAUAUGUUGCAGAAGGCCAUGUUGUGGUAGUGCCUCAUGACAUGAGGAUCACCCAUGUCUGUGAUGGAGGAUAUGCAAUAUAUU”, for which the “apparent Kd” value was determined as 8.15 nM under setting [1] and 37 nM under setting [2].
